Test results taken from PubChem BioAssay AID1040 (The Scripps Research Institute Molecular Screening Center, 2008).
About 2,000 (1%) of roughly 200,000 compounds were called active.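 Rule for the calls: active = inhibition above the campaign mean inhibition of all tested compounds plus 3 SD (cut at about 20% in these data); inactive = the rest.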 The list comes from a sample in which actives are over-represented; it also holds similar structures and randomly drawn compounds.

What follows are molecules tested against Neuropeptide Y receptor type 1 (Homo sapiens) (UniProt P25929) (assay: NPY-Y1 receptor antagonists, primary screen, cell-based (AID 1040;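 note: 0% = DMSO wells given NPY plus isoproterenol and 100% = isoproterenol alone without NPY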)). Conditions: HEK293-CNG Y1 cells, membrane potential fluorescence; at 3.6 µM; hits give high values.
Procedure, shortened: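 Assay system: HEK293 cells with Y1 receptor plus CNG channel | Probe or stimulus: NPY (25 nM), isoproterenol (1 µM), Ro 20-1724 (25 µM) | Timing: Compound incubation 1 h at room temperature, readout 45 min post-stimulation | Measured by: Membrane-potential fluorescent dye readout | Benchmarks: High control isoproterenol alone, low control NPY with isoproterenol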

Sequence of Neuropeptide Y receptor type 1 (Homo sapiens) (P25929 whole entry, looked up): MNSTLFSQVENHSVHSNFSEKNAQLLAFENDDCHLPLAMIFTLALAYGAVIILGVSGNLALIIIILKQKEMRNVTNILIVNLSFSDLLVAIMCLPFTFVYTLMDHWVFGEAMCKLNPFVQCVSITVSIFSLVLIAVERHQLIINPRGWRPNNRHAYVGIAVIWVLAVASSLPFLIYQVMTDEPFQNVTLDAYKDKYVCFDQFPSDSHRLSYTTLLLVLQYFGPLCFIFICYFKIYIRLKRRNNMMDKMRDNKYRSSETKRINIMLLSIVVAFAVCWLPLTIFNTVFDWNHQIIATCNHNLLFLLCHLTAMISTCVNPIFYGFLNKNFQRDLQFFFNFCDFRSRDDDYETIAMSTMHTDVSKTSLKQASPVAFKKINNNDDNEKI

SMILES	inhibition
COc1cc(Cn2c(N)c(C(=O)NCc3ccco3)c3nc4ccccc4nc32)cc(OC)c1OC	-7.12% (inactive)
CC(C)Oc1cccc(C(=O)C2CCCN(C3CCOCC3)C2)c1 (stereo not given)	1.82% (inactive)
CCOC(=O)c1c(N)n(Cc2ccccc2)c2nc3ccccc3nc12	26.8% (active)
NC(=O)Cn1cc(C(=O)c2ccccc2F)c2ccccc21	4.87% (inactive)
O=C(CN1CCCC1=O)NCCc1ccccc1	-2.4% (inactive)
CCOC(=O)c1c(N)n(CCN2CCOCC2)c2nc3ccccc3nc12	-2.58% (inactive)
COc1ccc(C(=O)C2CCCN(Cc3ccc(C)s3)C2)cc1OC (stereo not given)	-3.61% (inactive)
N#Cc1ccc(Cn2cc(C(=O)c3ccco3)c3ccccc32)cc1	21.4% (active)
CCc1nnc(NS(=O)(=O)c2ccc(N=Cc3c(O)n(-c4ccccc4)c(=O)[nH]c3=O)cc2)s1	12.6% (inactive)
N=c1ccccn1Cc1ccccc1	-3.41% (inactive)
